Calls of active or inactive are those of the source. No cut-off for these calls is given here.
Columns and labels:
[1] = system: L1210; experiment: Cytotoxicity against mouse L1210 cells 2 days by coulter counting; type: functional; conditions: L1210, 48 h
How it was run: (§1)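 Cells were suspended at 300,000–500,000 cells/mL and added 1:1 to compound dilutions. Incubation was at 37 °C, 2 days for L1210 and 3 days for CEM, HeLa and HEL. Cells were counted with a Coulter counter. CC50 is the concentration inhibiting cell proliferation by 50%.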

[2] = system: Vaccinia virus; experiment: Antiviral activity against Vaccinia virus infected in human HEL cells assessed as inhibition of viral plaque formation at 250 uM; type: functional, organism-based; conditions: Orthopoxvirus vaccinia
How it was run: (§2)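 Confluent host cell monolayers were inoculated with 100 CCID50 of virus in the presence of test compound at serial dilutions (250, 50, 10, … μM). Viral cytopathicity was scored once it reached completion in untreated virus-infected controls.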

[3] = system: HEL; experiment: Cytotoxicity against human HEL cells 3 days by coulter counting; type: functional; conditions: 72 h; how it was run: as §1
[4] = system: Human alphaherpesvirus 2; experiment: Antiviral activity against Herpes simplex virus 2 G infected in human HEL cells assessed as inhibition of viral plaque formation at 250 uM; type: functional, organism-based; conditions: strain G
[5] = system: Felid alphaherpesvirus 1; experiment: Antiviral activity against Felid herpesvirus 1 infected in CrFK cells assessed as inhibition of viral plaque formation at 250 uM; type: functional, organism-based; how it was run: as §2
[6] = system: Human alphaherpesvirus 1; experiment: Antiviral activity against thymidine kinase-deficient acv-resistant Herpes simplex virus 1 KOS infected in human HEL cells assessed as inhibition of viral plaque formation at 250 uM; type: functional, organism-based
[7] = system: Vesicular stomatitis virus; experiment: Antiviral activity against Vesicular stomatitis virus infected in human Hela cells assessed as inhibition of viral plaque formation at 250 uM; type: functional, organism-based
[8] = system: HEL; experiment: Cytotoxicity against human HEL cells assessed as change in cell morphology up to 100 uM; type: cell-based
How it was run: (§3)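 Uninfected host-cell cultures were examined under the microscope. MCC was taken as the lowest compound concentration producing a detectable alteration of normal cell morphology, assessed at concentrations up to 100 μM.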

[9] = system: Respiratory syncytial virus; experiment: Antiviral activity against Respiratory syncytial virus infected in human HeLa cells assessed as inhibition of viral plaque formation at 250 uM; type: functional, organism-based; how it was run: as §2
[10] = system: HeLa; experiment: Cytotoxicity against human HeLa cells assessed as change in cell morphology up to 100 uM; type: cell-based; how it was run: as §3
[11] = system: Coxsackievirus B4; experiment: Antiviral activity against Coxsackievirus B4 infected in african green monkey Vero cells assessed as inhibition of viral plaque formation at 250 uM; type: functional, organism-based; how it was run: as §2
[12] = system: Coxsackievirus B4; experiment: Antiviral activity against Coxsackievirus B4 infected in human HeLa cells assessed as inhibition of viral plaque formation at 250 uM; type: functional, organism-based; how it was run: as §2
[13] = system: Human respirovirus 3; experiment: Antiviral activity against Parainfluenza-3 virus infected in african green monkey Vero cells assessed as inhibition of viral plaque formation at 250 uM; type: functional, organism-based; how it was run: as §2
[14] = system: HeLa; experiment: Cytotoxicity against human HeLa cells 3 days by coulter counting; type: functional; conditions: 72 h; how it was run: as §1
[15] = system: Human immunodeficiency virus 1; experiment: Antiviral activity against Human immunodeficiency virus 1 infected in human CEM cells assessed as inhibition of virus-induced giant cell formation after 4 days by microscopic analysis; type: functional, organism-based; conditions: CCRF-CEM
How it was run: (§4)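 CEM cells at about 3 × 10⁵ cells/cm³ were infected with 100 CCID50/mL of HIV-1(IIIB) or HIV-2(ROD), then seeded into wells holding test compound dilutions. After 4 days at 37 °C, virus-induced giant cell formation was scored microscopically.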

[16] = system: Punta Toro virus; experiment: Antiviral activity against Punta Toro virus infected in african green monkey Vero cells assessed as inhibition of viral plaque formation at 250 uM; type: functional, organism-based
[17] = system: CCRF-CEM; experiment: Cytotoxicity against human CEM cells 3 days by coulter counting; type: functional; conditions: 72 h; how it was run: as §1
[18] = system: Human betaherpesvirus 5; experiment: Antiviral activity against Human cytomegalovirus AD169 infected in human HEL cells assessed as inhibition of viral plaque formation at 250 uM; type: functional, organism-based
[19] = system: Human alphaherpesvirus 3; experiment: Antiviral activity against thymidine kinase-positive Varicella Zoster virus Oka infected in human HEL cells assessed as inhibition of viral plaque formation at 250 uM; type: functional, cell-based; conditions: strain Oka vaccine
[20] = system: Mammalian orthoreovirus 1; experiment: Antiviral activity against Reovirus-1 infected in african green monkey Vero cells assessed as inhibition of viral plaque formation at 250 uM; type: functional, organism-based; how it was run: as §2
[21] = system: MDCK; experiment: Cytotoxicity against MDCK cells assessed as change in cell morphology up to 100 uM; type: cell-based, Canis lupus familiaris; conditions: dog; how it was run: as §3
[22] = system: Vesicular stomatitis virus; experiment: Antiviral activity against Vesicular stomatitis virus infected in human HEL cells assessed as inhibition of viral plaque formation at 250 uM; type: functional, organism-based; how it was run: as §2
[23] = system: Human alphaherpesvirus 3; experiment: Antiviral activity against thymidine kinase-deficient Varicella Zoster virus 07/1 infected in human HEL cells assessed as inhibition of viral plaque formation at 250 uM; type: functional, organism-based
[24] = system: Human alphaherpesvirus 1; experiment: Antiviral activity against Herpes simplex virus 1 KOS infected in human HEL cells assessed as inhibition of viral plaque formation at 250 uM; type: functional, organism-based; how it was run: as §2
[25] = system: Human betaherpesvirus 5; experiment: Antiviral activity against Human cytomegalovirus Davis infected in human HEL cells assessed as inhibition of viral plaque formation at 250 uM; type: functional, organism-based
[26] = Cytotoxicity against CRFK cells assessed as change in cell morphology up to 100 uM; type: cell-based, Felis catus; conditions: cat; how it was run: as §3
[27] = system: Human immunodeficiency virus 2; experiment: Antiviral activity against Human immunodeficiency virus 2 infected in human CEM cells assessed as inhibition of virus-induced giant cell formation after 4 days by microscopic analysis; type: functional, organism-based; conditions: CCRF-CEM; how it was run: as §4
[28] = system: Feline coronavirus; experiment: Antiviral activity against Feline coronavirus infected in CrFK cells assessed as inhibition of viral plaque formation at 250 uM; type: functional, organism-based; how it was run: as §2
[29] = system: Vero; experiment: Cytotoxicity against african green monkey Vero cells assessed as change in cell morphology up to 100 uM; type: cell-based; conditions: chlorocebus sabaeus; how it was run: as §3
[30] = system: Sindbis virus; experiment: Antiviral activity against Sindbis virus infected in african green monkey Vero cells assessed as inhibition of viral plaque formation at 250 uM; type: functional, organism-based; how it was run: as §2

Structure (SMILES)	CC50 [1] [µM]	Activity [2]	CC50 [3] [µM]	Activity [4]	Activity [5]	Activity [6]	Activity [7]	Activity [8]	Activity [9]	Activity [10]	Activity [11]	Activity [12]	Activity [13]	CC50 [14] [µM]	Activity [15]	Activity [16]	CC50 [17] [µM]	Activity [18]	Activity [19]	Activity [20]	also measured
CCOP(=O)(OCC)[C@@H]1C[C@@H](n2cc(-c3ccccc3F)nn2)ON1C (relative stereo)	120	inactive	73	inactive	inactive	inactive	inactive	Non-toxic	inactive	Non-toxic	inactive	inactive	inactive	202	inactive	inactive	> 250	inactive	inactive	inactive	Activity [21]: Non-toxic; Activity [22]: inactive; Activity [23]: inactive; Activity [24]: inactive; Activity [25]: inactive; Activity [26]: Non-toxic; Activity [27]: inactive; Activity [28]: inactive; Activity [29]: Non-toxic; Activity [30]: inactive
CCOP(=O)(OCC)[C@@H]1C[C@@H](n2cc(-c3ccc(F)cc3F)nn2)ON1C (racemic)	131	inactive	59	inactive	inactive	inactive	inactive	Non-toxic	inactive	Non-toxic	inactive	inactive	inactive	162	inactive	inactive	≥ 250	inactive	inactive	inactive	Activity [21]: Non-toxic; Activity [22]: inactive; Activity [23]: inactive; Activity [24]: inactive; Activity [25]: inactive; Activity [26]: Non-toxic; Activity [27]: inactive; Activity [28]: inactive; Activity [29]: Non-toxic; Activity [30]: inactive

— ChEMBL document CHEMBL1926651, “Design, synthesis, antiviral and cytostatic evaluation of novel isoxazolidine nucleotide analogues with a 1,2,3-triazole linker” (Eur J Med Chem, 2012)
